# In ChEMBL document CHEMBL2380202, “Identification of substituted 2-thio-6-oxo-1,6-dihydropyrimidines as inhibitors of human lactate dehydrogenase” (Bioorg Med Chem Lett, 2013):
# Calls of active or inactive are those of the source. No cut-off for these calls is given here.
# Experiments:
# [1] = biological target: T1, L-lactate dehydrogenase A chain (Homo sapiens, UniProt P00338); experiment: Inhibition of human recombinant carboxy-terminal his-tagged LDHA (1 to 331) expressed in Escherichia coli using pyruvate as substrate after 10 mins by UV endpoint analysis
# [2] = biological target: T1, L-lactate dehydrogenase A chain; experiment: Binding affinity to human recombinant carboxy-terminal avi-tagged LDHA (1 to 331) expressed in Escherichia coli by surface plasmon resonance analysis presence of NADH
# Outline: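 SPR with NADH present; twofold dilution series of analyte injections; K_D obtained by fitting kinetics or the equilibrium dose response; arithmetic mean of 2 separate runs.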
# [3] = biological target: L-lactate dehydrogenase B chain (Homo sapiens, UniProt P07195); experiment: Inhibition of human recombinant carboxy-terminal his-tagged LDHB (1 to 333) expressed in insect cells using pyruvate as substrate after 10 mins by UV endpoint analysis
# [4] = biological target: L-lactate dehydrogenase (Homo sapiens) (UniProt V9HWB9); experiment: Inhibition of LDH in human HCC1954 cells assessed as lactate accumulation up to 50 uM after 6 hrs; assay type: cell-based
# [5] = Clearance in human liver microsomes at 1 uM up to 60 mins; assay type: ADME, Microsome
# Outline: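 Human liver microsome stability, single determination (n = 1); in vitro result extrapolated to in vivo clearance, classed stable below 6.2 and labile above 15.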
# [6] = Aqueous solubility of the compound in PBS buffer at pH 7.2 at 100 uM after 24 hrs; assay type: physicochemical
# Outline: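 Aqueous solubility estimated from a high-throughput assay; single determination (n = 1).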
# [7] = biological target: T1, L-lactate dehydrogenase A chain; experiment: Binding affinity to human recombinant carboxy-terminal avi-tagged LDHA (1 to 331) expressed in Escherichia coli by surface plasmon resonance analysis absence of NADH
# Outline: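 SPR run without NADH; analyte injected as a twofold dilution series; K_D estimated relative to a control; mean of 2 separate runs.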
# [8] = biological target: T2, Malate dehydrogenase, mitochondrial (Homo sapiens, UniProt P40926); experiment: Inhibition of human recombinant carboxy-terminal his-tagged MDH-2 (20 to 338) expressed in Escherichia coli using oxaloacetic acid as substrate after 10 mins by UV endpoint analysis
# T2 sequence (P40926 whole entry): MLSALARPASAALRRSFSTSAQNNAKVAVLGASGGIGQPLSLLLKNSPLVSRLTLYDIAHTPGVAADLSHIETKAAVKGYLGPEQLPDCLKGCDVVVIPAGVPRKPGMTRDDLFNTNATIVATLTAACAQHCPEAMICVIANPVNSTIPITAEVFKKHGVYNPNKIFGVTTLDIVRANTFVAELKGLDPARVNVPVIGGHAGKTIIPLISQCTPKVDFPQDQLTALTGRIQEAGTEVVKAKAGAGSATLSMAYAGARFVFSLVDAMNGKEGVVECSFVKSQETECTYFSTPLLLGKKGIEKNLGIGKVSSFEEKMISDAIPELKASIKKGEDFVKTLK
# Outline: (§1)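 Biochemical enzyme inhibition; reported as the arithmetic mean of 2 separate runs (n = 2).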
# [9] = biological target: T3, Malate dehydrogenase, cytoplasmic (Homo sapiens, UniProt P40925); experiment: Inhibition of human recombinant carboxy-terminal his-tagged MDH-1 (3 to 334) expressed in Escherichia coli using oxaloacetic acid as substrate after 10 mins by UV endpoint analysis; outline: as §1
# T3 sequence (P40925 whole entry): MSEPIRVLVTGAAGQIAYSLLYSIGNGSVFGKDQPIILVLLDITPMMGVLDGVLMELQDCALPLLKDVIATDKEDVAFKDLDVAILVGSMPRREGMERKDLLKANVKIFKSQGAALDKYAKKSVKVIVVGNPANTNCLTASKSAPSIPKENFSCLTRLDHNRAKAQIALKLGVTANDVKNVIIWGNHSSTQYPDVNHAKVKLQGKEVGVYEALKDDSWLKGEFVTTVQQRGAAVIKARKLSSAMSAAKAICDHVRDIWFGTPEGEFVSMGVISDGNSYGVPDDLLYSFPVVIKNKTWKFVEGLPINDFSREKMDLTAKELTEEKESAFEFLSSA
# [10] = biological target: T1, L-lactate dehydrogenase A chain; experiment: Inhibition of human recombinant carboxy-terminal his-tagged LDHA (1 to 331) expressed in Escherichia coli using pyruvate as substrate after 10 mins by MS endpoint analysis; outline: as §1
# Sequence of L-lactate dehydrogenase B chain (P07195 whole entry): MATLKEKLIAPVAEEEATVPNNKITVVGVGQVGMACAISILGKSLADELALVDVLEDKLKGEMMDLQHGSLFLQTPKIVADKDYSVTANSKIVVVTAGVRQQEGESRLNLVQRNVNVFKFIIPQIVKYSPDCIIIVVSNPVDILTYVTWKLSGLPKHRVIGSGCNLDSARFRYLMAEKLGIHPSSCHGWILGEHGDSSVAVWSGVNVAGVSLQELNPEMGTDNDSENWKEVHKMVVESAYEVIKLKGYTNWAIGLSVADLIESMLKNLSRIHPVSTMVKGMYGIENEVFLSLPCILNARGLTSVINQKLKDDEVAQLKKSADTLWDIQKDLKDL
IC50 [1] [µM],Kd [2] [µM],IC50 [3] [µM],Structure (SMILES),other results
46.8,314,> 100,N#Cc1c(-c2ccc(Cl)cc2)nc(SCC(=O)Nc2ccc(F)c(Cl)c2)[nH]c1=O,
0.71,2.9,2.3,CC(Sc1nc(-c2ccc(Cl)c(F)c2)c(C#N)c(=O)[nH]1)C(=O)Nc1ccc(S(N)(=O)=O)cc1 (racemic),"inhibition [4]: inactive; CLhep predicted at 1 µM [5]: 3.4 mL/min/kg; solubility at 24 h, 100 µM [6]: 64 µM"
0.65,3,2.4,CCC(Sc1nc(-c2ccc(Cl)cc2)c(C#N)c(=O)[nH]1)C(=O)Nc1ccc(S(N)(=O)=O)cc1 (racemic),"CLhep predicted at 1 µM [5]: 2.8 mL/min/kg; solubility at 24 h, 100 µM [6]: 136 µM"
> 100,,,CC(Sc1nc(-c2ccccc2)cc(=O)[nH]1)C(=O)Nc1ccc(S(N)(=O)=O)cc1 (racemic),
12.5,,,CC(Sc1ncc(C#N)c(=O)[nH]1)C(=O)Nc1ccc(S(N)(=O)=O)cc1 (racemic),
8.8,6.1,,N#Cc1c(-c2ccc(Cl)cc2)nc(SCC(=O)Nc2ccc(S(N)(=O)=O)cc2)[nH]c1=O,Kd [7]: 384 µM; IC50 [8]: > 10 µM; IC50 [9]: > 10 µM; CLhep predicted at 1 µM [5]: 5.3 mL/min/kg; IC50 [10]: 1.9 µM
,,,COc1ccc(CNC(=O)c2cc(=O)c3c(O)cc(OCCc4ccc(NC(=O)C(=O)O)c(OC)c4)cc3o2)cc1,IC50 [8]: 8.48 µM; IC50 [9]: 6.78 µM
0.48,2.2,3,CC(Sc1nc(-c2ccc(Cl)cc2)c(C#N)c(=O)[nH]1)C(=O)Nc1ccc(S(N)(=O)=O)cc1 (racemic),"inhibition [4]: inactive; CLhep predicted at 1 µM [5]: 2.6 mL/min/kg; solubility at 24 h, 100 µM [6]: 58 µM"
> 100,1210,,CCc1ccccc1NC(=O)CSc1nc(-c2ccc(Cl)cc2)c(C#N)c(=O)[nH]1,
22.6,552,,CC(C)c1ccc(NC(=O)CSc2nc(-c3ccc(Cl)cc3)c(C#N)c(=O)[nH]2)cc1,
0.75,5.1,3.7,CC(Sc1nc(-c2ccc(Cl)c(Cl)c2)c(C#N)c(=O)[nH]1)C(=O)Nc1ccc(S(N)(=O)=O)cc1 (racemic),"inhibition [4]: inactive; CLhep predicted at 1 µM [5]: 2.6 mL/min/kg; solubility at 24 h, 100 µM [6]: 30 µM"
12.1,15.4,,N#Cc1c(-c2ccccc2)nc(SCC(=O)Nc2ccc(S(N)(=O)=O)cc2)[nH]c1=O,
> 100,532,> 100,CNS(=O)(=O)c1ccc(NC(=O)CSc2nc(-c3ccc(Cl)cc3)c(C#N)c(=O)[nH]2)cc1,
> 100,1010,,Cc1ccccc1NC(=O)CSc1nc(-c2ccc(Cl)cc2)c(C#N)c(=O)[nH]1,
42.4,38.4,,COc1cccc(-c2nc(SCC(=O)Nc3ccc(S(N)(=O)=O)cc3)[nH]c(=O)c2C#N)c1,
38.6,552,> 100,Cc1ccc(NC(=O)CSc2nc(-c3ccc(Cl)cc3)c(C#N)c(=O)[nH]2)cc1C,
27.6,466,,Cc1ccc(NC(=O)CSc2nc(-c3ccc(Cl)cc3)c(C#N)c(=O)[nH]2)cc1Cl,
> 100,1060,,Cc1cccc(NC(=O)CSc2nc(-c3ccc(Cl)cc3)c(C#N)c(=O)[nH]2)c1C,
> 100,1110,,COc1ccccc1NC(=O)CSc1nc(-c2ccc(Cl)cc2)c(C#N)c(=O)[nH]1,
50.2,462,> 100,Cc1c(Cl)cccc1NC(=O)CSc1nc(-c2ccc(Cl)cc2)c(C#N)c(=O)[nH]1,
55.7,570,> 100,N#Cc1c(-c2ccc(Cl)cc2)nc(SCC(=O)Nc2ccc(Cl)cc2)[nH]c1=O,
7.4,8.9,7.7,CCC(Sc1nc(-c2cccc(OC)c2)c(C#N)c(=O)[nH]1)C(=O)Nc1ccc(S(N)(=O)=O)cc1 (racemic),CLhep predicted at 1 µM [5]: 6.9 mL/min/kg
26.5,640,> 100,COc1ccc(NC(=O)CSc2nc(-c3ccc(Cl)cc3)c(C#N)c(=O)[nH]2)cc1Cl,
,,33.8,NC(=O)C(=O)O [OXAMATE],
55.8,386,> 100,N#Cc1c(-c2ccc(Cl)cc2)nc(SCC(=O)Nc2cccc(Cl)c2)[nH]c1=O,
